Among the data in ChEMBL document CHEMBL1136050, “Synthesis, structural evaluation, and estrogen receptor interaction of 2,3-diarylpiperazines” (J Med Chem, 2002) are Relative activation and relative binding affinity (RBA) values, retold here.

Test [1] deals with T1, Estrogen receptor (Homo sapiens) (UniProt P03372).
T1 sequence (whole entry): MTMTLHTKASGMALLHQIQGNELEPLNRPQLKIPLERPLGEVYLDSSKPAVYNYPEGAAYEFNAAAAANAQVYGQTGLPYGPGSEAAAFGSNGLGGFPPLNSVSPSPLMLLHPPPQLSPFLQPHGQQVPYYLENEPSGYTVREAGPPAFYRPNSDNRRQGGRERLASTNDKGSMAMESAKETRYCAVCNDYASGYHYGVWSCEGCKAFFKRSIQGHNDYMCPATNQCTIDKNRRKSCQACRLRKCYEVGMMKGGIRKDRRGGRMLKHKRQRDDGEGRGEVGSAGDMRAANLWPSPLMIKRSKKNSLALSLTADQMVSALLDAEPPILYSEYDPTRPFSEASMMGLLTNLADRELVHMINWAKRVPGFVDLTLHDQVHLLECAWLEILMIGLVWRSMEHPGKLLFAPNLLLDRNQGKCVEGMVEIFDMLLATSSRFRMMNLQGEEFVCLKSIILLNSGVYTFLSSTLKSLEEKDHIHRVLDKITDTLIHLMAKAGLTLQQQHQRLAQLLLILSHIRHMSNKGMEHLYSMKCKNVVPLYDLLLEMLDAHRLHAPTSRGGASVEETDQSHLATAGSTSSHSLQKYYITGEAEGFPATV
Put plainly: Activation of the estrogen receptors of MCF-7-2a cells at 10e-6 M. The method, boiled down: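 MCF-7-2a cells stably carrying ERE(wtc)luc, kept one week in DMEM with L-glutamine, antibiotics and dextran/charcoal-treated BCS (50 mL/L). Seeded at about 2.2 × 10^5 cells/mL in six-well plates; compound added after 24 h and cells incubated 50 h. Lysed 20 min at room temperature, luciferase luminescence read for 10 s (RLU), normalized to Bradford protein. Line value taken at 1 μM.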

The subject of test [2] is Estrogen receptor alpha (Bos taurus). Briefly: Relative binding affinity to Estrogen receptor alpha in calf uterine cytosol compared to [3H]E2. The conditions noted are these: Uterus.

A value given as a limit tells only on which side of the number the result lay.

Consider `CCN1CCN(CC)[C@@H](c2ccc(OC)cc2F)[C@H]1c1ccc(OC)cc1F`, for which the Relative activation in test [1] stood at 7%. Consider `Oc1ccc([C@H]2NCCN[C@H]2c2ccc(O)cc2F)c(F)c1`, for which the Relative activation in test [1] was determined as 4%. Further, in test [2], the relative binding affinity (RBA) was less than 0.02.

Turning to `COc1ccc([C@H]2NCCN[C@H]2c2ccc(OC)cc2)cc1`, the Relative activation in test [1] stood at 5%.

Take `COc1ccc([C@H]2NCCN[C@H]2c2c(Cl)cc(OC)cc2Cl)c(Cl)c1`: the Relative activation in test [1] came to 3%. Turning to `COc1ccc([C@H]2NCCN[C@H]2c2ccc(OC)cc2Cl)c(Cl)c1`, in test [1], the Relative activation came out at 1%. For the molecule `Oc1ccc(Cl)c([C@H]2NCCN[C@H]2c2c(Cl)ccc(O)c2Cl)c1Cl`, the Relative activation in test [1] worked out at 12%. In test [2], this molecule came in with a relative binding affinity (RBA) of less than 0.02. Taken in the same sequence, the figures for `CCN1CCN[C@H](c2ccc(O)cc2F)[C@@H]1c1ccc(O)cc1F` were 34% and 0.06. With `COc1ccc(Cl)c([C@H]2NCCN[C@H]2c2c(Cl)ccc(OC)c2Cl)c1Cl`, in test [1], the Relative activation came out at 8%.

As to `CCN1CCN(CC)[C@@H](c2ccc(O)cc2F)[C@H]1c1ccc(O)cc1F`, the Relative activation in test [1] was 4%. The relative binding affinity (RBA) in test [2] was determined as 0.03. As to `CCN1CCN[C@H](c2ccc(OC)cc2Cl)[C@@H]1c1ccc(OC)cc1Cl`, in test [1], the Relative activation was 4%. With `CCN1CCN(CC)[C@@H](c2ccc(OC)cc2)[C@H]1c1ccc(OC)cc1`, the Relative activation in test [1] stood at 4%. Turning to `COc1ccc([C@H]2NCCN[C@H]2c2ccc(OC)cc2F)c(F)c1`, the Relative activation in test [1] came out at 4%. With `Oc1ccc([C@H]2NCCN[C@H]2c2ccc(O)cc2Cl)c(Cl)c1`, in test [1], the Relative activation is 7%. The molecule also yielded a relative binding affinity (RBA) in test [2] of less than 0.02.

For the molecule `COc1cc(Cl)c([C@H]2NCCN[C@H]2c2c(Cl)cc(OC)cc2Cl)c(Cl)c1`, the Relative activation in test [1] came out at 5%.

Turning to `CCN1CCN(CC)[C@@H](c2ccc(O)cc2)[C@H]1c1ccc(O)cc1`, the Relative activation in test [1] was 8%. This molecule also yielded a relative binding affinity (RBA) in test [2] of less than 0.02.

For `Oc1cc(Cl)c([C@H]2NCCN[C@H]2c2c(Cl)cc(O)cc2Cl)c(Cl)c1`, the Relative activation in test [1] is 73%. This molecule had a relative binding affinity (RBA) in test [2] of 0.05.

For the molecule `Oc1ccc([C@H]2NCCN[C@H]2c2c(Cl)cc(O)cc2Cl)c(Cl)c1`, the Relative activation in test [1] turned out to be 20%. The relative binding affinity (RBA) in test [2] is less than 0.02.

As for `CCN1CCN(CC)[C@@H](c2ccc(OC)cc2Cl)[C@H]1c1ccc(OC)cc1Cl`, the Relative activation in test [1] was determined as 0%. As for `Oc1ccc([C@H]2NCCN[C@H]2c2ccc(O)cc2)cc1`, the Relative activation in test [1] is -1%. For the same molecule, in test [2], the relative binding affinity (RBA) was less than 0.02. As to `CCN1CCN[C@H](c2ccc(OC)cc2F)[C@@H]1c1ccc(OC)cc1F`, in test [1], the Relative activation is 3%.

Consider `CCN1CCN[C@H](c2ccc(O)cc2Cl)[C@@H]1c1ccc(O)cc1Cl`, for which the Relative activation in test [1] amounted to 74%. Also, in test [2], the relative binding affinity (RBA) worked out at 0.42.

As for `CCN1CCN(CC)[C@@H](c2ccc(O)cc2Cl)[C@H]1c1ccc(O)cc1Cl`, the Relative activation in test [1] was determined as 37%. In addition, the relative binding affinity (RBA) in test [2] worked out at 0.17.
